Test results taken from ChEMBL document CHEMBL1154352, “Toll-like receptor 7 selective synthetic oligoribonucleotide agonists: synthesis and structure-activity relationship studies” (J Med Chem, 2009).
Activity calls are given as the source filed them.

Columns and labels:
[1] = target: T1, Toll-like receptor 7 (Homo sapiens) (UniProt Q9NYK1); experiment: Activation of human TLR7 expressed in HEK293XL assessed as induction of NF-kappaB activity by reporter gene assay
T1 sequence (whole entry): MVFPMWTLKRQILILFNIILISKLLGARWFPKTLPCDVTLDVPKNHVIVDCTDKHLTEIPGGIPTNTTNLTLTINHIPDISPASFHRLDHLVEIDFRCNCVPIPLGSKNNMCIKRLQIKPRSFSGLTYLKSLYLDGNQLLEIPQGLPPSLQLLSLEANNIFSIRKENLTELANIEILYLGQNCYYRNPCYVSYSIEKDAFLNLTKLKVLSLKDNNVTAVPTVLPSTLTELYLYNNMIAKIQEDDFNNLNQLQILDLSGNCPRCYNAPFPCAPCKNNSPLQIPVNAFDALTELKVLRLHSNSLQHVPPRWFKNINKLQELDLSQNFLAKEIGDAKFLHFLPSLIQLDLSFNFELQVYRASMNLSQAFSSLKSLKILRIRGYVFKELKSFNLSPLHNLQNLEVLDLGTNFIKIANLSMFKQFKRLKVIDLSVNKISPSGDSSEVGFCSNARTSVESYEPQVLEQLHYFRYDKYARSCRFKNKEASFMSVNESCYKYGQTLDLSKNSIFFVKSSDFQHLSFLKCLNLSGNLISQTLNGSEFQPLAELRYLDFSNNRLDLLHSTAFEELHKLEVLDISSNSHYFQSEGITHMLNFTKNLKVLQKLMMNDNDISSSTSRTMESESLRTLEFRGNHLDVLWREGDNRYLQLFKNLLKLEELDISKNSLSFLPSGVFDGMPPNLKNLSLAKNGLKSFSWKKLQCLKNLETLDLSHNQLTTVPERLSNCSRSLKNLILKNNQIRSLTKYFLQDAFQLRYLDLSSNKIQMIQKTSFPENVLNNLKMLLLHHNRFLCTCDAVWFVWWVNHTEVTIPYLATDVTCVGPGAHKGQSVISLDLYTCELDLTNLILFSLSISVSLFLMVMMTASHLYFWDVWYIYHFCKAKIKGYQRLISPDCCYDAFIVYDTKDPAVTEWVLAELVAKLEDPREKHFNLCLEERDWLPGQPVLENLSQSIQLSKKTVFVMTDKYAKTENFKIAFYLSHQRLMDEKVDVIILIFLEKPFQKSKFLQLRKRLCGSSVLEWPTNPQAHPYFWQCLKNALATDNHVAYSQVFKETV
In short: (§1)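 HEK293 cells stably expressing human TLR7 or TLR8, transiently transfected with SEAP reporter plasmid; medium replaced, SIMRA compounds added, 18 h incubation. Supernatant SEAP measured by QuantiBlue; expressed as fold increase in NF-κB activity over PBS control. Tabulated data at 50 μg/mL, representative of three independent experiments.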

[2] = target: T2, Toll-like receptor 8 (Homo sapiens) (UniProt Q9NR97); experiment: Activation of human TLR8 expressed in HEK293XL assessed as induction of NF-kappaB activity by reporter gene assay; in short: as §1
T2 sequence (whole entry): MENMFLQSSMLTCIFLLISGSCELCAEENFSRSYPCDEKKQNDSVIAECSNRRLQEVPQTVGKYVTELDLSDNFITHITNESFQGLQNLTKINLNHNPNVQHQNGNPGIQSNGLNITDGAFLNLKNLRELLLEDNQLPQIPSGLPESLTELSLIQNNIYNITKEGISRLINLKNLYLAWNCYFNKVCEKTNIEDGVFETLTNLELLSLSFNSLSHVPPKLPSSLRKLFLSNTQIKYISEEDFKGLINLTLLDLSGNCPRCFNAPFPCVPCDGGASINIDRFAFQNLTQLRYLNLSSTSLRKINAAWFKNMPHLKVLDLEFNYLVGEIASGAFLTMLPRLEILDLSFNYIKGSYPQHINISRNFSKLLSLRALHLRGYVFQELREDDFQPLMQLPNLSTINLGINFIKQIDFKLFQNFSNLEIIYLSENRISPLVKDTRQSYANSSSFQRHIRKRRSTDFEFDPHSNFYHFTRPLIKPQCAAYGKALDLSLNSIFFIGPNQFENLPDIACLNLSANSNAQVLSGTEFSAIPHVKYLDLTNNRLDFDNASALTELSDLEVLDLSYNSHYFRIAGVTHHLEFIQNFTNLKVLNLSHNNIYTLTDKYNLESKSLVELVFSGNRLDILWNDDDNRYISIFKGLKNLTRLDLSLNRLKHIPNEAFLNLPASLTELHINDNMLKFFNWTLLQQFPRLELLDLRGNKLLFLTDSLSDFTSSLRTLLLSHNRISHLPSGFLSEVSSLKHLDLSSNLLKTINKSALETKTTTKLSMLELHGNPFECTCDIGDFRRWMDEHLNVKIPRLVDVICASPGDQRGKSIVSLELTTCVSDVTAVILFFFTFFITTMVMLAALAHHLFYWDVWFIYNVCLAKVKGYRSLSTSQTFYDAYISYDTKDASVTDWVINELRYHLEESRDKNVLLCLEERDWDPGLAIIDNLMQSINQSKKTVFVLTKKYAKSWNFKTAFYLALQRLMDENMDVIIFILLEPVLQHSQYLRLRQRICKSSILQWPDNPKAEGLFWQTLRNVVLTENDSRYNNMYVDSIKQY

Homo sapiens = species on record: Homo sapiens; experiment: Immunostimulatory activity in human pDC assessed as induction of IP10 at 100 ug/ml after 24 hrs; format: functional
In short: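 Human pDCs plated at 1 × 10^6 cells/mL; compounds in PBS added, 37 °C for 24 h; supernatant cytokines/chemokines by human Luminex multiplex kit.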

Measured: Activity

Nc1ccn([C@@H]2O[C@H](COP(=O)(S)O[C@H]3[C@@H](O)[C@H](n4cnc5c(N)ncnc54)O[C@@H]3CO)[C@@H](OP(=O)(S)OC[C@H]3O[C@@H](n4ccc(=O)[nH]c4=O)[C@H](O)[C@@H]3OP(=O)(S)OC[C@H]3O[C@@H](n4ccc(=O)[nH]c4=O)[C@H](O)[C@@H]3OP(=O)(S)OC[C@H]3O[C@@H](n4ccc5c(=O)[nH]c(N)nc54)[C@H](O)[C@@H]3OP(=O)(S)OC[C@H]3O[C@@H](n4cnc5c(N)ncnc54)[C@H](O)[C@@H]3OP(=O)(S)OC[C@H]3O[C@@H](n4ccc(N)nc4=O)[C@H](O)[C@@H]3OP(=O)(S)OC[C@H]3O[C@@H](n4ccc5c(=O)[nH]c(N)nc54)[C@H](O)[C@@H]3OP(=O)(S)OC[C@H]3O[C@@H](n4cnc5c(N)ncnc54)[C@H](O)[C@@H]3OP(=O)(S)OC[C@H]3O[C@@H](n4ccc(=O)[nH]c4=O)[C@H](O)[C@@H]3OP(=O)(S)OC[C@H]3O[C@@H](n4ccc(=O)[nH]c4=O)[C@H](O)[C@@H]3OP(=O)(S)OCC(O)COP(=O)(S)O[C@H]3[C@@H](O)[C@H](n4ccc(=O)[nH]c4=O)O[C@@H]3COP(=O)(S)O[C@H]3[C@@H](O)[C@H](n4ccc(=O)[nH]c4=O)O[C@@H]3COP(=O)(S)O[C@H]3[C@@H](O)[C@H](n4cnc5c(N)ncnc54)O[C@@H]3COP(=O)(S)O[C@H]3[C@@H](O)[C@H](n4ccc5c(=O)[nH]c(N)nc54)O[C@@H]3COP(=O)(S)O[C@H]3[C@@H](O)[C@H](n4ccc(N)nc4=O)O[C@@H]3COP(=O)(S)O[C@H]3[C@@H](O)[C@H](n4cnc5c(N)ncnc54)O[C@@H]3COP(=O)(S)O[C@H]3[C@@H](O)[C@H](n4ccc5c(=O)[nH]c(N)nc54)O[C@@H]3COP(=O)(S)O[C@H]3[C@@H](O)[C@H](n4ccc(=O)[nH]c4=O)O[C@@H]3COP(=O)(S)O[C@H]3[C@@H](O)[C@H](n4ccc(=O)[nH]c4=O)O[C@@H]3COP(=O)(S)O[C@H]3[C@@H](O)[C@H](n4ccc(N)nc4=O)O[C@@H]3COP(=O)(S)O[C@H]3[C@@H](O)[C@H](n4cnc5c(N)ncnc54)O[C@@H]3CO)[C@H]2O)c(=O)n1 (stereo partly drawn)
active: all assays above
